The text below walks through data of ChEMBL document CHEMBL1125109, “High potency dipeptide sweeteners. 1. L-aspartyl-D-phenylglycine esters” (J Med Chem, 1990).

This assay can be described thus: Sweetness potency relative to 5-10% of sucrose. It is filed as functional. The procedure, abridged: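 Human taste panel: five to ten expert male panelists tasted and spat 10 mL of sweetener solution, rating sweetness potency and quality against five sucrose standards (0.04 M/1.4% to 0.35 M/12.0%). Test solution generally equivalent to 5–10% sucrose. Potency = equi-sweet sucrose concentration divided by actual sweetener concentration; mean ± 95% confidence limit. Acute oral rat toxicity tested first.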

In turn, `CC(OC(=O)[C@H](NC(=O)[C@@H](N)CC(=O)O)c1ccccc1)C(C)(C)C` (stereo partly specified) came in with a Potency of 30.

The compound `N[C@@H](CC(=O)O)C(=O)N[C@@H](C(=O)OC1CC2CCC1C2)c1ccccc1` (stereo in doubt; 28) returned a Potency of 180.

`CC12CCC(C1)C(C)(C)C2OC(=O)[C@H](NC(=O)[C@@H](N)CC(=O)O)c1ccc(O)cc1` (stereo partly specified) registered a Potency of 420.

`CC12CC(O)C(C1)C(C)(C)C2OC(=O)[C@H](NC(=O)[C@@H](N)CC(=O)O)c1ccccc1` (stereo partly specified) gave a Potency of 100.

On to `CC1CCC(C)C1OC(=O)[C@H](NC(=O)[C@@H](N)CC(=O)O)c1ccccc1` (stereo partly specified), for which the Potency worked out at 380.

Turning to `CC1(C)C2CCC1(C)C(OC(=O)[C@H](NC(=O)[C@@H](N)CC(=O)O)c1ccccc1)C2` (stereo partly specified), the Potency was determined as 0.

Turning to `COC(=O)C(NC(=O)[C@@H](N)CC(=O)O)C(=O)O[C@@H]1C(C)(C)C2CC[C@]1(C)C2` (stereo partly specified), the Potency came out at 50000.

`N[C@@H](CC(=O)O)C(=O)N[C@@H](C(=O)OC1C2CC3COC1C3C2)c1ccccc1` (stereo partly specified) returned a Potency of 80.

`CC1(OC(=O)[C@H](NC(=O)[C@@H](N)CC(=O)O)c2ccccc2)CC2CCC1C2` (stereo partly specified) came in with a Potency of 40.

As to `CC12CCC(C1)C(C)(C)C2OC(=O)[C@H](NC(=O)[C@@H](N)CC(=O)O)c1ccccc1F` (stereo partly specified), the Potency stood at 720.

For the compound `CC1CCCC(C)C1OC(=O)[C@H](NC(=O)[C@@H](N)CC(=O)O)c1ccccc1` (stereo partly specified), the Potency is 210.

`CC1(C)CCC(C)(C)C1OC(=O)[C@H](NC(=O)[C@@H](N)CC(=O)O)c1ccccc1`: the Potency came out at 190.

As for `CC12CCC(O1)C(C)(C)C2COC(=O)[C@H](NC(=O)[C@@H](N)CC(=O)O)c1ccccc1` (stereo partly specified), the Potency was found to be 0.

`N[C@@H](CC(=O)O)C(=O)N[C@@H](C(=O)OC1CC2CCC1C2)c1ccccc1` (stereo in doubt; 26) showed a Potency of 20.

`CC1(C)SC(C)(C)C1OC(=O)[C@H](NC(=O)[C@@H](N)CC(=O)O)c1ccccc1` had a Potency of 300.

The compound `CC1(C)C2CC[C@](C)(C2)[C@@H]1OC(=O)[C@H](NC(=O)[C@@H](N)CC(=O)O)c1ccccc1` (stereo in doubt; 29) registered a Potency of 1200.
